Measured values taken from ChEMBL document CHEMBL1134445, “Design and synthesis of potent C(2)-symmetric diol-based HIV-1 protease inhibitors: effects of fluoro substitution” (J Med Chem, 2001).

Columns and labels:
[1] = biological target: Human immunodeficiency virus type 1 protease (Human immunodeficiency virus 1) (UniProt Q72874); assay: Anti-HIV-1 activity against mutant HIV-1 in MT-4 cells (mutation selected with ritonavir); assay type: functional, cell-based; settings: MT4
How it was run: (§1)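 Resistant HIV-1 IIIb raised in MT4 cells: started at sub-ED50 drug with 20-50 TCID50 virus, p24 in supernatant tracked, cell-free virus passaged at 5-fold rising drug levels until growing above 50-fold wild-type ED50; these supernatants served as stocks. ED50 then determined in MT4 cells by XTT cytopathic-effect assay.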

[2] = biological target: Human immunodeficiency virus type 1 protease (Human immunodeficiency virus 1) (UniProt Q72874); assay: Anti-HIV-1 activity against mutant HIV-1 in MT-4 cells (mutation selected with nelfinavir); assay type: functional, cell-based; settings: MT4; how it was run: as §1
[3] = biological target: Human immunodeficiency virus type 1 protease (Human immunodeficiency virus 1) (UniProt Q72874); assay: Anti-HIV-1 activity against Wild type virus in MT-4 cells; assay type: functional, cell-based; settings: MT4
How it was run: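 MT4 cells infected with HIV-1; in vitro antiviral ED50 derived from colorimetric XTT read-out of virus cytopathic effect.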

[4] = biological target: Human immunodeficiency virus type 1 protease (Human immunodeficiency virus 1) (UniProt Q72874); assay: Anti-HIV-1 activity against mutant HIV-1 in MT-4 cells (mutation selected with compound 1); assay type: functional, cell-based; settings: MT4; how it was run: as §1
[5] = biological target: Human immunodeficiency virus type 1 protease (Human immunodeficiency virus 1) (UniProt Q72874); assay: Anti-HIV-1 activity against mutant HIV-1 in MT-4 cells (mutation selected with saquinavir); assay type: functional, cell-based; settings: MT4; how it was run: as §1
[6] = biological target: Human immunodeficiency virus type 1 protease (Human immunodeficiency virus 1, UniProt Q72874); assay: Inhibitory concentration against HIV-1 protease
How it was run: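 Recombinant HIV-1 protease, cloned and expressed in Escherichia coli; inhibition measured by fluorometric assay and reported as Ki.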

[7] = test system: Human immunodeficiency virus 1; assay: Anti-HIV-1 activity against Wild type virus. in MT-4 cells; assay type: functional; settings: Human immunodeficiency virus 1, MT4; read-out: ED50 (the source's name)
How it was run: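 Antiviral ED50 determined in MT4 cells infected with HIV-1; cytopathogenic effect read out by colorimetric XTT assay.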

| Compound | ED50 [1] [µM] | ED50 [2] [µM] | ED50 [3] [µM] | ED50 [4] [µM] | ED50 [5] [µM] | Ki [6] [nM] | EC50 [7] [nM] |
| --- | --- | --- | --- | --- | --- | --- | --- |
| Cc1c(O)cccc1C(=O)N[C@@H](CSc1ccccc1)[C@H](O)CN1C[C@H]2CCCC[C@H]2C[C@H]1C(=O)NC(C)(C)C | 0.11 | 2.44 | 0.02 | 0.07 | 0.12 |  |  |
| CNC(=O)[C@@H](NC(=O)[C@H](OCc1ccc(F)cc1F)[C@H](O)[C@@H](O)[C@@H](OCc1ccc(F)cc1F)C(=O)N[C@H](C(=O)NC)C(C)C)C(C)C | 1.89 | 0.48 | 0.72 | 3.35 | 1.17 | 1.12 |  |
| CNC(=O)[C@@H](NC(=O)[C@H](OCc1c(F)cccc1F)[C@H](O)[C@@H](O)[C@@H](OCc1c(F)cccc1F)C(=O)N[C@H](C(=O)NC)C(C)C)C(C)C | > 15 | 7.14 | 1.35 | > 15 | 8.14 | 1.73 |  |
| O=C(NC1c2ccccc2C[C@H]1O)[C@H](OCc1ccc(F)cc1)[C@H](O)[C@@H](O)[C@@H](OCc1ccc(F)cc1)C(=O)N[C@H]1c2ccccc2C[C@H]1O (some centres undefined) | 1.13 | 0.56 | 0.25 | 1.13 |  | 5.39 |  |
| CNC(=O)[C@@H](NC(=O)[C@H](OCc1ccccc1F)[C@H](O)[C@@H](O)[C@@H](OCc1ccccc1F)C(=O)N[C@H](C(=O)NC)C(C)C)C(C)C | 7.45 | 1.15 | 0.28 | 9.34 | 0.63 | 1.92 |  |
| CNC(=O)[C@@H](NC(=O)[C@H](OCc1cc(F)ccc1F)[C@H](O)[C@@H](O)[C@@H](OCc1cc(F)ccc1F)C(=O)N[C@H](C(=O)NC)C(C)C)C(C)C | 10.9 | 1.38 | 0.65 | 10.7 | 1.38 | 1.98 |  |
| CNC(=O)[C@@H](NC(=O)[C@H](OCc1cccc(F)c1)[C@H](O)[C@@H](O)[C@@H](OCc1cccc(F)c1)C(=O)N[C@H](C(=O)NC)C(C)C)C(C)C | 1.69 | 1.1 | 0.68 | 1.84 | 1.04 | 1.83 |  |
| O=C(NC1c2ccccc2C[C@H]1O)[C@H](OCc1ccccc1F)[C@H](O)[C@@H](O)[C@@H](OCc1ccccc1F)C(=O)N[C@H]1c2ccccc2C[C@H]1O (some centres undefined) | 0.51 | 0.21 | 0.05 | 0.27 | 0.08 | 3.26 |  |
| O=C(NC1c2ccccc2C[C@H]1O)[C@H](OCc1c(F)cccc1F)[C@H](O)[C@@H](O)[C@@H](OCc1c(F)cccc1F)C(=O)N[C@H]1c2ccccc2C[C@H]1O (some centres undefined) | 1.39 | 0.25 | 0.06 | 0.31 | 0.13 | 1.64 |  |
| O=C(NC1c2ccccc2C[C@H]1O)[C@H](OCc1cccc(F)c1F)[C@H](O)[C@@H](O)[C@@H](OCc1cccc(F)c1F)C(=O)N[C@H]1c2ccccc2C[C@H]1O (some centres undefined) | 0.88 | 0.06 | 0.03 | 0.24 | 0.05 | 4 |  |
| CNC(=O)[C@@H](NC(=O)[C@H](OCc1ccc(F)c(F)c1)[C@H](O)[C@@H](O)[C@@H](OCc1ccc(F)c(F)c1)C(=O)N[C@H](C(=O)NC)C(C)C)C(C)C | 1.22 | 0.85 | 0.67 | 2.84 | 0.81 | 1.98 |  |
| CNC(=O)[C@@H](NC(=O)[C@H](OCc1ccc(F)cc1)[C@H](O)[C@@H](O)[C@@H](OCc1ccc(F)cc1)C(=O)N[C@H](C(=O)NC)C(C)C)C(C)C | 0.97 | 1.32 | 1.17 | 7.82 | 3.65 | 1.79 |  |
| CNC(=O)[C@@H](NC(=O)[C@H](OCc1cc(F)cc(F)c1)[C@H](O)[C@@H](O)[C@@H](OCc1cc(F)cc(F)c1)C(=O)N[C@H](C(=O)NC)C(C)C)C(C)C | 1.4 | 0.34 | 0.42 | 1.32 | 1.64 | 1.98 |  |
| O=C(NC1c2ccccc2C[C@H]1O)[C@H](OCc1ccc(F)c(F)c1)[C@H](O)[C@@H](O)[C@@H](OCc1ccc(F)c(F)c1)C(=O)N[C@H]1c2ccccc2C[C@H]1O (some centres undefined) | 1.3 | 0.3 | 0.13 | 1.05 | 0.16 | 3.9 |  |
| O=C(NC1c2ccccc2C[C@H]1O)[C@H](OCc1cc(F)ccc1F)[C@H](O)[C@@H](O)[C@@H](OCc1cc(F)ccc1F)C(=O)N[C@H]1c2ccccc2C[C@H]1O (some centres undefined) | 0.71 | 0.1 | 0.02 | 0.16 | 0.08 | 3.29 |  |
| CNC(=O)[C@@H](NC(=O)[C@H](OCc1ccccc1)[C@H](O)[C@@H](O)[C@@H](OCc1ccccc1)C(=O)N[C@H](C(=O)NC)C(C)C)C(C)C | > 15 | > 15 |  | 8.13 | 6.1 | 0.8 | 1320 |
| CC(C)c1nc(CN(C)C(=O)N[C@H](C(=O)N[C@@H](Cc2ccccc2)C[C@H](O)[C@H](Cc2ccccc2)NC(=O)OCc2cncs2)C(C)C)cs1 | 2.47 | 0.15 | 0.06 | 0.98 | 0.41 |  |  |
| CNC(=O)[C@@H](NC(=O)[C@H](OCc1cccc(F)c1F)[C@H](O)[C@@H](O)[C@@H](OCc1cccc(F)c1F)C(=O)N[C@H](C(=O)NC)C(C)C)C(C)C | 2.26 | 0.34 | 0.66 | 1.54 | 1.11 | 1.28 |  |
| CC(C)(C)NC(=O)[C@@H]1C[C@@H]2CCCC[C@@H]2CN1C[C@@H](O)[C@H](Cc1ccccc1)NC(=O)[C@H](CC(N)=O)NC(=O)c1ccc2ccccc2n1 | 0.01 | 0.03 | 0.01 | 0.01 | 0.08 |  |  |
| O=C(NC1c2ccccc2C[C@H]1O)[C@H](OCc1cccc(F)c1)[C@H](O)[C@@H](O)[C@@H](OCc1cccc(F)c1)C(=O)N[C@H]1c2ccccc2C[C@H]1O (some centres undefined) | 0.53 | 0.21 | 0.06 | 0.18 | 0.95 | 7.13 |  |
| O=C(NC1c2ccccc2C[C@H]1O)[C@H](OCc1cc(F)cc(F)c1)[C@H](O)[C@@H](O)[C@@H](OCc1cc(F)cc(F)c1)C(=O)N[C@H]1c2ccccc2C[C@H]1O (some centres undefined) | 1.06 | 0.24 | 0.05 | 0.23 | 0.09 | 5 |  |
| O=C(NC1c2ccccc2C[C@H]1O)[C@H](OCc1ccc(F)cc1F)[C@H](O)[C@@H](O)[C@@H](OCc1ccc(F)cc1F)C(=O)N[C@H]1c2ccccc2C[C@H]1O (some centres undefined) | 1.73 | 0.25 | 0.11 | 0.67 | 0.37 | 1.65 |  |
| O=C(NC1c2ccccc2C[C@H]1O)[C@H](OCc1ccccc1)[C@H](O)[C@@H](O)[C@@H](OCc1ccccc1)C(=O)N[C@H]1c2ccccc2C[C@H]1O (some centres undefined) | 1.28 | 0.1 | 0.1 | 0.46 | 0.07 | 1.22 |  |
